According to ChEMBL document CHEMBL1121713, “Synthesis and antiinflammatory activity of metabolites of piroxicam” (1981):
Active and inactive are the calls of the source. The calls are words filed in the database; no cut-off is given here.

Legend:
[1] = tested on: Rattus norvegicus; assay: Antiinflammatory activity of compound expressed as percentage inhibition of carrageenan edema 4 hr after an oral dose of 10 mg/kg.; assay type: functional
Method in brief: (§1)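 Rat carrageenan paw edema, subplantar carrageenan injection, per Winter et al. Oral dosing in water with 4% polyethylene glycol and 0.2% Tween 80, dilute NaOH added as needed to dissolve. Six rats per treated group, eight per vehicle-only or phenylbutazone group, run concurrently. Read-out is mean % inhibition of edema 4 h after the dose versus vehicle controls.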

[2] = tested on: Rattus norvegicus; assay: Antiinflammatory activity of compound expressed as percentage inhibition of carrageenan edema 4 hr after an oral dose of 33 mg/kg.; assay type: functional; method in brief: as §1
[3] = tested on: Rattus norvegicus; assay: Antiinflammatory activity of compound expressed as percentage inhibition of carrageenan edema 4 hr after an oral dose of 10 mg/kg; Not available; assay type: functional, organism-based; set-up: dose 10 mg/kg; method in brief: as §1

SMILES	inhibition in vivo at 10 mg/kg [1]	inhibition in vivo at 33 mg/kg [2]	inhibition [3]
CN1C(C(=O)Nc2ccccn2)=C(O)c2ccccc2S1(=O)=O [PIROXICAM]	67%	75%	–
CN1c2c(n3ccccc3nc2=O)-c2ccccc2S1(=O)=O	38%	46%	–
CN1C(C(=O)Nc2ccc(O)cn2)=C(O)c2ccccc2S1(=O)=O [HYDROXY PIROXICAM METABOLITE]	15%	17%	–
CN1CC(=O)c2ccccc2S1(=O)=O	–	8%	inactive
CCCCC1C(=O)N(c2ccccc2)N(c2ccccc2)C1=O [PHENYLBUTAZONE]	35%	50%	–
O=C1NS(=O)(=O)c2ccccc21 [SACCHARIN]	–	0%	–
CN1C(C(=O)Nc2cc(O)ccn2)=C(O)c2ccccc2S1(=O)=O	10%	24%	–
CN1C(=O)c2ccccc2S1(=O)=O	–	12%	–
CN1C(C(=O)O)=C(O)c2ccccc2S1(=O)=O	–	0%	–
CN1C(C(=O)Nc2ncccc2O)=C(O)c2ccccc2S1(=O)=O	13%	41%	–
CN1C(C(=O)Nc2cccc(O)n2)=C(O)c2ccccc2S1(=O)=O	31%	40%	–
